Source: PubChem
Efflux pump inh = blocks antifungal efflux pumps in multiplex yeast assay; S. cerevisiae Candida pump triplex, Nile Red efflux; inhibition, % at 10 µM; AID 485275; actives 0.44% (n = 330,000);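 active means plate passing quality check with inhibition over a set limit, or well fluorescence over plate mean plus 4 SD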;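 further: Nile Red retained in pooled yeast measured as flow cytometry median fluorescence; 0% = buffer negative control and 100% = Enniatin B positive control; higher means more Nile Red kept so more efflux inhibition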
Neddylation inh = cullin neddylation inhibition. P61081+Q13564. TR-FRET cullin neddylation, biochemical. inhibition, % at 25 µM. actives 0.58% (n = 360,000); in the data active means inhibition above about 36%
Arr AP2 block = human beta-arrestin and AP2 interaction inhibition; FITC-arrestin peptide / GST-AP2 beads, flow cytometry; AP2 beta2 appendage carries R879A mutation; AID 504490; inhibition, % at 10 µM; actives 0.31% (n = 340,000);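 active means inhibition above a set limit, near 3 SD of compounds lacking own fluorescence, cut at about 54% in these data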;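 further: plate controls were DMSO wells for no effect and 5 µM unlabelled arrestin peptide for full effect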
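system = GST-tagged AP2 beta2-adaptin appendage (R879A) on 4 µm glutathione beads | reagent = FITC-labelled arrestin peptide probe, 50 nM final | schedule = compound with beads 12 min RT, then probe 1 h RT | signal = HyperCyt-sampled flow cytometry, FL1 channel, ex 488/em 535 nm | read-out = percent response from loss of bead-bound FITC fluorescence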
Pemphigus Ab inh = inhibitors of pemphigus antibody binding to human desmoglein-3; P32926; DSG3-coupled beads, scFv-anti-DSG3-GFP binding, flow cytometry; stronger effect = lower value; binding (percent of control), % at 10 µM; actives 0.48% (n = 310,000);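 active means binding more than 3 SD below its plate's average and above zero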;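 further: hits lower antibody fragment binding to DSG3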
Target sequence (P32926 whole entry, looked up, the tested form may be a part): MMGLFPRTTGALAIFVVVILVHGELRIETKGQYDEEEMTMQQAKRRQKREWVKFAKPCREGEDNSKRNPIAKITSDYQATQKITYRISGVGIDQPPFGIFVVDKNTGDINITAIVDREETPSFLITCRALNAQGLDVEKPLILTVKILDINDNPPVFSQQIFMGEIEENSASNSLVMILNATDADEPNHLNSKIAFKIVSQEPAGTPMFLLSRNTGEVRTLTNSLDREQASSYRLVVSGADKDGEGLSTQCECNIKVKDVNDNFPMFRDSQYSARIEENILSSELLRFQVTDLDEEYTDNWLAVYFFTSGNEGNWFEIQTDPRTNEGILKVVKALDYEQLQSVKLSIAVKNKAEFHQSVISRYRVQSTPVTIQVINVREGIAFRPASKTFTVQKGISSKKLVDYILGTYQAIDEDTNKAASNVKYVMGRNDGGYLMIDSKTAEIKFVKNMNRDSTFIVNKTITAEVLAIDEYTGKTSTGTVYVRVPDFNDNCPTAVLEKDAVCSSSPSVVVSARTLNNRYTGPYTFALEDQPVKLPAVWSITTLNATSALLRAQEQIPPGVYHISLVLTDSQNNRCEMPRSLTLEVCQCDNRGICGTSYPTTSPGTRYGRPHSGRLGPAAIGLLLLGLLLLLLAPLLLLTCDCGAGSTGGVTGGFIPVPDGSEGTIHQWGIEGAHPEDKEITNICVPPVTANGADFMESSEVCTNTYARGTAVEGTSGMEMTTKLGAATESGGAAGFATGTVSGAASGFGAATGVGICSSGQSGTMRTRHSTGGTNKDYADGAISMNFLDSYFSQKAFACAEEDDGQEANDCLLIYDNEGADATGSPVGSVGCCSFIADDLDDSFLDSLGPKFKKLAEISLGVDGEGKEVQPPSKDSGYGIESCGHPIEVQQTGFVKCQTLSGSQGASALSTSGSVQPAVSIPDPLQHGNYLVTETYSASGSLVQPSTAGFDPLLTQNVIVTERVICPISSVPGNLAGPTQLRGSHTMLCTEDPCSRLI
The depositor's hits bear a star; ? = inconclusive; / = not tested or not shown. A selection: hits, their analogues and other compounds. The true share with any hit is near 1.7%.

SMILES | Efflux pump inh | Neddylation inh | Arr AP2 block | Pemphigus Ab inh
CCOC(=O)/C(O)=C(\C#N)c1nc2ccccc2[nH]1 | 0.1 | 50.5* | -5.9 | 106.4
CCN=C(NCC)SC1CC(=O)N(CCc2ccccc2)C1=O (centres undefined) | 0.2 | 2.7 | 38.8 | 105.0
Cc1ccc(/C=C/c2nnc(-c3cccs3)o2)cc1 | -0.2 | 24.8 | 6.2 | 70.5*
COc1ccc(/C=N/NC(=O)c2nc(-c3ccccc3)n(-c3ccccc3)n2)c(O)c1 | 0.1 | 48.3* | / | 95.1
CCOC(=O)CSc1nc2ccsc2c(=O)n1C1CCN(C(=O)OCC)CC1 | 0.3 | -3.4 | 0.7 | 98.2
COc1ccc2sc(-c3ccc(SC)cc3)c(C#CCO)c2c1 | -0.2 | 38.5* | 7.1 | 92.2
O=C(c1cccc(Cl)c1)N1CCN(c2ccc(N3CCOCC3)nn2)CC1 | -0.1 | 57.0* | -15.1 | 112.3
CCCN1C(=O)/C(=c2\sc3nc(=O)c(Cc4ccc(C)cc4)nn3c2=O)c2ccccc21 | 0.0 | 0.2 | 39.4 | 67.7*
CC(=O)Nc1cccc(NC(=O)CSc2ccc(C(F)(F)F)cc2[N+](=O)[O-])c1 | 0.0 | -16.6 | -4.0 | 84.2*
COc1cc(OC)c(OC)cc1/C=N/Nc1ccc(Cl)nn1 | -0.1 | -2.1 | 8.4 | 101.5
CCN(CC(=O)NCc1ccc(F)cc1)C(=O)c1cc2ccccc2o1 | -0.2 | 3.9 | 11.2 | 105.0
O=C(CCN1CCOCC1)Nc1cc(C(=O)Nc2ccc(Cl)cc2)ccc1N1CC2CC(C1)c1cccc(=O)n1C2 (centres undefined) | 0.0 | 7.8 | -4.5 | /
COc1ccc(-c2nc(CS(=O)CC(=O)NC3CCCC3)c(C)o2)cc1OC (centres undefined) | -0.5 | 21.4 | 32.4 | 101.1
COc1cc2c(cc1OC)CN(CC(=O)Nc1ccc(F)cc1)C(C(=O)O)C2 (centres undefined) | 0.0 | 14.1 | -4.8 | 110.5
CCCC(C)NC(=O)c1ccc(-c2ccccc2)cc1 (centres undefined) | 0.0 | / | / | /
Nc1cc(-c2ccc(Cl)cc2)nn1-c1ccccc1 | 0.3 | -0.2 | 46.4 | 117.7
CCOC(=O)CC1(NC(=O)c2cc(COc3cccc(OC)c3)on2)CCCCC1 | 0.4 | -6.2 | -4.1 | 81.3*
CN(Cc1ccc(Cl)cc1)C(=O)COC(=O)CSc1ccc([N+](=O)[O-])cc1 | -0.1 | -18.6 | 4.7 | 105.7
CC1CCN(C(=O)CN2c3cccc4cccc(c34)S2(=O)=O)CC1 | -0.2 | 45.6* | 4.5 | ?
Nc1ccc2c(S(=O)(=O)O)cccc2c1S(=O)(=O)O | / | 55.5* | 7.6 | 117.3
COCC(C)n1c(C)cc(C(=O)Cn2nc(C(=O)O)c3ccccc3c2=O)c1C (centres undefined) | 0.1 | -9.4 | -21.9 | 115.8
O=C(/C(=C/c1ccccc1Cl)c1ccccc1)N1CCOCC1 | 0.5 | 0.9 | 36.6 | 99.6
Cc1ccc([N+](=O)[O-])cc1-c1ccc(/C=C(\C#N)c2[nH]nc(N)c2C#N)o1 | 0.3 | -1.8 | 34.9 | 86.4*
O=C(O)/C=C/C(=O)Nc1ccc(Cc2ccc(NC(=O)/C=C/C(=O)O)cc2)cc1 | -0.1 | 9.5 | 35.9 | 107.9
O=C(O)COc1ccc2c3c(c(=O)oc2c1)CCC3 | -0.1 | / | -3.0 | 102.8
SMILES | Efflux pump inh | Neddylation inh | Arr AP2 block | Pemphigus Ab inh
COc1ccc2nc3ccccc3[n+]([O-])c2c1 | / | 46.7* | -3.9 | 91.2
COc1ccc(CCNC(=O)Cn2nnc(-c3cccs3)n2)cc1OC | -0.1 | 9.6 | 13.0 | 104.3
Cc1ccc(-c2nn(-c3ccccc3)cc2/C=C(\C#N)c2cccc(C#N)c2)o1 | 0.1 | 37.2* | 5.5 | 99.7
O=C(Nc1ccccc1)c1ccccc1OCc1ccc(S(=O)(=O)N2CCOCC2)cc1 | -0.1 | 20.2 | -0.2 | 67.2*
O=C(/C=C/c1cc[n+](CC(=O)c2ccc3cccc4c3c2CC4)cc1)c1ccc2cccc3c2c1CC3 | 0.3 | 2.1 | 6.7 | 63.1*
CC(=O)Nc1ccc(NC(=O)CS(=O)(=O)Cc2ccccc2)cc1 | -0.1 | 6.1 | 8.7 | 106.6
Cn1c(OCc2ccco2)nc2c1c(=O)n(Cc1ccc(Cl)c(Cl)c1)c(=O)n2C | 0.2 | 1.2 | 80.6* | 98.1
O=C(NC(=S)NNC(=O)c1cnccn1)c1ccc(F)cc1 | -0.3 | 2.2 | 16.3 | 95.7
COc1cccc(N/C=C(\C#N)c2ccc(OCCCF)cc2)c1 | 0.0 | -16.2 | -2.9 | 72.6*
O=C(CCCn1c(=O)[nH]c2ccccc2c1=O)NCCSCc1ccccc1 | 0.0 | 3.1 | -10.0 | 23.1*
CCOC(=O)c1c(NC(=O)c2ccc(N3C(=O)[C@@H]4[C@H](C3=O)[C@H]3C=C[C@@H]4C3)cc2)sc2c1CC(C)CC2 (some centres undefined) | 0.1 | / | -3.8 | 103.8
COc1ccc(/C=C/C(=O)NC(=S)NNC(=O)c2cnccn2)cc1 | 0.1 | 59.1* | -4.0 | /
COc1ccc(OC)c(/C=N/NC(=S)NCCc2ccccc2)c1 | 0.1 | / | 3.2 | 61.8*
CC(=C\c1ccccc1)/C=C1/SC(=S)N(CCC(=O)Nc2ccccn2)C1=O | 0.7* | / | / | /
N#Cc1nc(-c2ccc(OCc3ccccc3)cc2)oc1N1CCC(C(N)=O)CC1 | 0.7 | -53.4 | 10.2 | 65.6*
O=C(O)c1c[nH]c2ccc([N+](=O)[O-])cc2c1=O | / | -24.9 | -8.4 | 88.6
CC(C)(C)OC(=O)N1CCC(NC(=O)c2[nH]cnc2C(=O)Nc2ccccc2F)CC1 | / | 11.3 | / | /
O=C(NCc1ccc(C(=O)O)cc1)OCc1ccccc1 | -0.3 | -1.3 | 4.5 | 107.2
O=C(/C=C/c1ccc(F)cc1)NC(=S)NNC(=O)c1cnccn1 | -0.1 | 65.1* | 18.8 | 117.3
Cc1cccc(N=Nc2ccc(O)c3ncccc23)c1 | -0.8 | -52.0 | 3.8 | 78.8
CCCCCCCCCC[n+]1cccc2c3ccccc3ccc21 | / | 55.6* | -31.8 | 109.3
O=C(NCc1ccccc1)C1CCN(S(=O)(=O)c2cccc3cccnc23)CC1 | 0.6 | 1.1 | 12.1 | 89.6*
CCC(CC)C(=O)N(C)c1c(C)nc2c(OCC=C(C)C)cccn12 | / | 1.5 | / | /
CCc1ccc(-c2cc(C)no2)cc1S(=O)(=O)N1CCN(c2ccc(F)cc2)CC1 | 0.4 | -3.1 | 29.0 | 95.8
COc1cc(N/N=C/c2ccc(N(C)C)cc2)ncn1 | -0.1 | 40.0* | 15.8 | 98.3
SMILES | Efflux pump inh | Neddylation inh | Arr AP2 block | Pemphigus Ab inh
Cc1cc(C)nc(NC(=O)c2cc(-c3ccc4c(c3)OCO4)nc3ccccc23)c1 | 0.2 | 52.7* | 5.5 | 107.3
O=C(Cc1ccc2c(c1)CCCC2)Nc1ccccc1Br | 0.0 | -37.9 | 1.4 | 97.7
Oc1c(C(Nc2cccc(C(F)(F)F)c2)c2cccnc2)ccc2cccnc12 (centres undefined) | -0.4 | 40.4* | 2.2 | 124.8
Cc1cc2cc(CNC(=O)Cc3cccs3)ccc2n1C | 0.2 | -57.8 | 4.3 | 63.6*
COc1ccc(/C=C/c2ccc(=O)n(Cc3ccccc3)n2)cc1 | 0.1 | 48.8* | 25.3 | 99.9
C/C(=N\NC(=O)c1nnn(-c2nonc2N)c1CN1CCCCC1)c1ccccc1O | -0.3 | 40.7* | -16.4 | 99.2
Cc1nc(NNC(=O)c2ccc(Cl)cc2Cl)cc(-c2ccccc2)n1 | 0.1 | 4.0 | 5.5 | 70.9*
O=C(c1cn(-c2ccccc2)nc1-c1ccccc1)N1CCN(c2ccccn2)CC1 | 0.1 | 13.3 | 40.8 | 98.6
